Laboratory results reported in ChEMBL document CHEMBL1144022, “Synthesis and anti-HIV activity of 4'-substituted 4'-thiothymidines: a new entry based on nucleophilic substitution of the 4'-acetoxy group” (J Med Chem, 2008).
The source made the active and inactive calls. The rule behind the calls is not given here.

How the values were obtained:
[1] = Cytotoxicity against human M8166 cells after 4 days by MTT assay; format: cell-based
[2] = Cytotoxicity against human MT4 cells after 4 days by MTT assay; format: cell-based
How it was run: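 Mock-infected MT-4 cells were run in parallel with the antiviral assay, with various concentrations of compound for 4 days at 37 °C. Viability was read by MTT. The value is the concentration that reduces viability by 50%.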

[3] = tested on: Human immunodeficiency virus 2; assay: Antiviral activity against HIV2 in human M8166 cells assessed as virus-induced cytopathogenicity after 4 days by MTT assay; format: functional, organism-based; details: Human immunodeficiency virus 2, M8166, 96 h
How it was run: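 M8166 cells (1 × 10⁵) were infected with HIV-2 at an MOI of 0.1 and cultured with various concentrations of compound for 4 days at 37 °C. Viability was read by MTT. The value is the concentration giving 50% protection against the viral cytopathic effect.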

[4] = tested on: Human immunodeficiency virus 1; assay: Antiviral activity against HIV1 3B in human MT4 cells assessed as virus-induced cytopathogenicity after 4 days by MTT assay; format: functional, organism-based; details: Human immunodeficiency virus 1, 3B, MT4, 96 h
How it was run: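 MT-4 cells (1 × 10⁵ cells/mL) were infected with HIV-1 IIIB at an MOI of 0.02 and cultured with various concentrations of compound for 4 days at 37 °C. Viable cells were counted by MTT. The value is the concentration giving 50% protection against the viral cytopathic effect.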

[5] = tested on: Human immunodeficiency virus type 1 reverse transcriptase (Human immunodeficiency virus 1), Q72547 [M184V]; assay: Activity at reverse transcriptase M184V mutant in HIV1 assessed as suppression of replication

Structure (SMILES): C=CC[C@]1(CO)S[C@@H](n2cc(C)c(=O)[nH]c2=O)C[C@@H]1O
- CC50 at 96 h [1]: > 100 µM
- CC50 at 96 h [2]: > 100 µM
- EC50 [3]: > 100 µM
- EC50 [4]: > 100 µM

Structure (SMILES): C#C[C@]1(CO)S[C@@H](n2cc(C)c(=O)[nH]c2=O)C[C@@H]1O
- CC50 at 96 h [1]: > 10 µM
- CC50 at 96 h [2]: > 100 µM
- EC50 [3]: 0.13 µM
- EC50 [4]: 0.31 µM
- Activity [5]: Active

Structure (SMILES): Cc1cn([C@H]2C[C@H](O)[C@@](C#N)(CO)S2)c(=O)[nH]c1=O
- CC50 at 96 h [1]: > 10 µM
- CC50 at 96 h [2]: > 100 µM
- EC50 [3]: 0.023 µM
- EC50 [4]: 0.037 µM
- Activity [5]: Active

Structure (SMILES): CO[C@]1(CO)S[C@@H](n2cc(C)c(=O)[nH]c2=O)C[C@@H]1O
- CC50 at 96 h [1]: > 100 µM
- CC50 at 96 h [2]: > 100 µM
- EC50 [3]: 1.2 µM
- EC50 [4]: > 4 µM

Structure (SMILES): Cc1cn([C@H]2C[C@H](O)[C@](CO)(Sc3ccccc3)S2)c(=O)[nH]c1=O
- CC50 at 96 h [1]: > 100 µM
- CC50 at 96 h [2]: > 100 µM
- EC50 [3]: > 100 µM
- EC50 [4]: > 100 µM

Structure (SMILES): Cc1cn([C@H]2C[C@H](O)[C@](CO)(N=[N+]=[N-])S2)c(=O)[nH]c1=O
- CC50 at 96 h [1]: > 10 µM
- CC50 at 96 h [2]: 40 µM
- EC50 [3]: 0.024 µM
- EC50 [4]: 0.02 µM
